The target in assay [1] is 5-hydroxytryptamine receptor 2B (Rattus norvegicus, UniProt P30994). Kind of assay: Displacement of [3H]5-HT binding to serotonin receptor of rat fundus membranes. To be noted: read-out: pA2 (converted).
The species named for assay [2] is Rattus norvegicus. As to the kind of experiment: Mean responses per minute during the extinction session. It counts as functional. An outline of the steps: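 Male Sprague-Dawley rats trained in a two-lever operant task to discriminate racemic DOM (1.0 mg/kg) from saline, given 15 min before a VI-15s reinforcement schedule. Test compound given by injection before a 2.5-min nonreinforced extinction session. Read-outs are DOM-lever responses as percent of total responses, and responses per minute. Values are means ±SEM over the animals responding; no responding was recorded as disruption.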

Assay [3] concerns Rattus norvegicus. As to the kind of experiment: Responses made on the DOM -appropriate lever as a percent of total responses; data was collected during the 2.5 min extinction session at 7 mg/kg dose. In kind it is functional. An outline of the steps: (§1)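 Male Sprague-Dawley rats trained to tell racemic DOM (1.0 mg/kg) from saline in a two-lever operant task (VI-15s schedule). Drug was given 15 min before a 2.5-min nonreinforced extinction session. The read-out was DOM-appropriate lever responses as % of total responses, with about 5 rats per dose. ED50 was taken from dose-response data by Finney's method.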

Assay [4] concerns Rattus norvegicus. As to the kind of experiment: Responses made on the DOM -appropriate lever as a percent of total responses; data was collected during the 2.5 min extinction session at 12 mg/kg dose. It counts as functional. An outline of the steps:
as §1

Assay [5] addresses Serotonin (5-HT) receptor. As to the kind of experiment: Evaluated for inhibition of specific [3H]5-HT receptor binding in rat cortex. A digest of the protocol: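 Rat cortex (dorsal to rhinal sulcus) from male Sprague-Dawley rats (150–200 g), pooled, homogenized in 0.05 M Tris-HCl pH 7.4, washed four times by centrifugation with a 37 °C 10-min incubation between washes. [3H]-5-HT binding done with varying test compound concentrations in 50 mM Tris pH 7.4, 10 μM pargyline, 4 mM CaCl2, 7 min at 37 °C. Filtered on glass fibre. Specific binding taken as the difference with 1 μM metergoline.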

Results on six compounds are retold here after ChEMBL document CHEMBL1122596, “Synthesis and evaluation of a novel series of N,N-dimethylisotryptamines” (J Med Chem, 1984).

One may read the IC50 as the midpoint of a concentration-inhibition curve. Higher therefore signals lower potency.

The structures appear in SMILES notation. Where “and” joins values, the source holds several entries; their conditions need not be identical. Identical values can stand only once.

Sequence of 5-hydroxytryptamine receptor 2B (P30994 whole entry): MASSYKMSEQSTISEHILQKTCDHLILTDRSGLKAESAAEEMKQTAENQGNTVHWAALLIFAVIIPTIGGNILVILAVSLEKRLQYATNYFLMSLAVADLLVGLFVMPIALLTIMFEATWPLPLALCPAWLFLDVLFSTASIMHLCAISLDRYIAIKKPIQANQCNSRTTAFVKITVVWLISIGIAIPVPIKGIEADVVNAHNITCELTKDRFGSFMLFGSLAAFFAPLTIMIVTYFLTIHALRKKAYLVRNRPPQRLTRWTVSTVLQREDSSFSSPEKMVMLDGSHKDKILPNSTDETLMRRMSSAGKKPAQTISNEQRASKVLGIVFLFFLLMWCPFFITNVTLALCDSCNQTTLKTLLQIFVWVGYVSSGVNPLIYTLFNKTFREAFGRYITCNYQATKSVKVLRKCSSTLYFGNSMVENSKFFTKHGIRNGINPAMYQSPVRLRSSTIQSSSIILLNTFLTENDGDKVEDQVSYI

In the case of `CCN(CCN(C)C)c1ccccc1`, the Kb in assay [1] was 0.537 µM.

Take `CN(C)CCn1cnc2ccccc21`: the Kb in assay [1] is 0.138 µM. In assay [2], the Response rate is 12.6 and 15.2. In addition, the DOM in assay [3] and in assay [4] was 0% in each case.

`COc1ccc2c(CCN)c[nH]c2c1` yielded an IC50 in assay [5] of 0.63 µM.

`COc1cccc2[nH]cc(CCN)c12` gave an IC50 in assay [5] of 0.22 µM.

As for `NCCC1CNc2ccccc21` (centres undefined), the Kb in assay [1] was 2.09 µM.

As for `CN(C)CCN1CCc2ccccc21`, the Kb in assay [1] is 0.269 µM.
